CAL PDZ FP-1 – blocks peptide binding to human CAL PDZ domain. Q9HD26. hit rate 0.02% among 330,000. AID 504414. purified CAL PDZ, TMR-peptide fluorescence polarization, 1 h. inhibition, % at 20 µM;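 active = highest replicate inhibition of at least 40%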;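 note: plate controls were DMSO neutral control wells for no effect and unlabeled competitor peptide control wells for full effect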
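Assay system – tagged CAL PDZ protein CerCALP, purified · Timing – 1 h at RT · Compound – single point, 20 µM · Measured by – fluorescence polarization from S- and P-plane intensities, G-factor corrected · Evaluation – inhibition from polarization loss · Probe or stimulus – TMR reporter peptide T*-PRC34 · Buffer or medium – pH 7.4 phosphate-saline buffer, reducing agent, detergent, IgG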
AI-2 QS mod – modulates the Vibrio harveyi AI-2 quorum sensing system; activity change, % at 7.5 µM; Vibrio harveyi JMH597 AI-2 luminescence/OD600 ratio, 9 h; stronger effect = lower value; strain lacks LuxN and CqsS sensors; 0 = neutral-control median; hit rate 0.4% among 300,000; in the data active = activity change below about -75%, passing the limit was not always enough; inconclusive = no clear call, values can overlap the other calls;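 note: luminescence divided by OD600 gain over 9 h not by final OD600 alone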
CAL PDZ FP-2 – blocks peptide binding to the human CAL PDZ domain | Q9HD26 | AID 602252 | purified CAL PDZ, TMR-peptide fluorescence polarization, 1 h | inhibition, % at 24.9 µM | hit rate 0.92% among 300,000;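 active = mean inhibition of at least 30% with at least half of replicates also reaching 30%; inconclusive = no clear call, values can overlap the other calls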;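 note: 0% = DMSO neutral control and 100% = excess unlabeled competitor peptide PRC23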
ARNT TACC3 PPI – disrupts binding between human ARNT and TACC3. inhibition, % at 9.99 µM. AlphaScreen His-ARNT PAS-B/GST-TACC3 binding, luminescence; TACC3 fragment carries E629A point mutation. AID 623870. hit rate 0.66% among 390,000;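 active = mean inhibition of replicates at least 50% and at least half of replicates each reaching 50%; inconclusive = half or more replicates reach 50% but mean below 50%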;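 note: 0% = complete ARNT plus TACC3 wells and 100% = ARNT alone without TACC3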
Rce1 inhib – yeast Ras-converting enzyme inhibition; Q03530; yeast membranes, quenched prenylated peptide cleavage fluorescence; calls only; hit rate 0.27% among 290,000;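 active = fall in fluorescence gain of 50% or more versus controls, with final raw signal at or below 3038400; inconclusive = same 50% fall but final raw signal above 3038400; inactive = fall in fluorescence gain under 50%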;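 note: plate controls were neutral control wells for no effect and wells lacking membranes for full effect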
Target sequence (Q03530 whole entry, looked up): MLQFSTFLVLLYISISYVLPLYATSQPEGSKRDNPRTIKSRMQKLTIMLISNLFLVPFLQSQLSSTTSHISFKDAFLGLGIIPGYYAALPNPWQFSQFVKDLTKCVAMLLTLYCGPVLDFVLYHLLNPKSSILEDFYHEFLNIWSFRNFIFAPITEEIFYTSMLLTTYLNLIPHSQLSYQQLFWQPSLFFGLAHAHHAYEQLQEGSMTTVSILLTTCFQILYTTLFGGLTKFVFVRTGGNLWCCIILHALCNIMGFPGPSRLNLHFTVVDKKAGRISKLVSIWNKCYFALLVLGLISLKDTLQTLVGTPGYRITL
JMH597 growth rt – retest: blocks Vibrio harveyi JMH597 growth. AID 2726. growth inhibition, % at 7.5 µM. shares compounds with AI-2 QS mod. hit rate 1% among 750. OD600 absorbance, 9 h; lacks LuxN and CqsS sensors;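 active = every replicate shows growth inhibition above 50%; inconclusive = at least half, but not all, replicates pass that cutoff; inactive = fewer than half of replicates pass it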
BB721 const-QS lum – retest counter-screen: luminescence loss in constitutive-on quorum sensing strain BB721; shares compounds with AI-2 QS mod; Vibrio harveyi BB721 luminescence, 9 h; inhibition, % at 7.5 µM; hit rate 95% among 750; AID 2727;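 active = inhibition above about 80% in every replicate, not just on average, limit read from the data; inconclusive = at least half of replicates past the limit, but not all; inactive = fewer than half of replicates past the limit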
BB721 growth rt – retest: blocks Vibrio harveyi BB721 growth; shares compounds with AI-2 QS mod; OD600 absorbance, 9 h; growth inhibition, % at 7.5 µM; hit rate 3% among 750; AID 2728;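 active = every replicate shows growth inhibition above 50%; inconclusive = at least half but not all replicates above 50% inhibition; inactive = under half of replicates above 50% inhibition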
AI-2 QS JMH597 – Vibrio harveyi AI-2 signaling luminescence modulation – JMH597 strain, confirmation | hit rate 97% among 750 | AID 2736 | Vibrio harveyi JMH597 AI-2 quorum sensing luminescence, 9 h; luxN and CqsS knockout, AI-2 only | inhibition, % at 7.5 µM | shares compounds with AI-2 QS mod;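 active = every replicate shows more than 75% inhibition of signal versus neutral control wells; inconclusive = half to three quarters of replicates exceed 75% inhibition; inactive = fewer than half of replicates exceed 75% inhibition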
* hit, by the source's call; i = inactive; ? = inconclusive; . = not tested or not shown; + = active, no number. A selection: hits, their analogues and other compounds. The true share with any hit is near 1.7%.

SMILES	CAL PDZ FP-1	AI-2 QS mod	CAL PDZ FP-2	ARNT TACC3 PPI	Rce1 inhib	JMH597 growth rt	BB721 const-QS lum	BB721 growth rt	AI-2 QS JMH597
O=C(Cn1nnc2ccccc2c1=O)Nc1ccc(S(=O)(=O)N2CCOCC2)cc1	-2	-97*	-3	1	i	-10	99*	6	100*
c1ccc(OCc2nc(-c3cccs3)no2)cc1	-2	-84*	.	5	i	24	96*	11	97*
Cc1ccc(OCC(=O)Nc2ccc(S(=O)(=O)N3CCCC3)cc2)cc1	-4	?	-6	.	i	46	92*	29	99*
COc1ccc(NC(=O)Cn2nc(C)c3ccccc3c2=O)cc1	33	-92*	37*	-3	i	5	97*	-2	98*
Cc1ccc(NC(=O)Cn2nc(C)c3ccccc3c2=O)cc1F	-1	-93*	.	-1	i	-1	99*	-10	99*
Cc1nn(S(=O)(=O)c2cccs2)c(C)c1Sc1ccc([N+](=O)[O-])cc1	.	-7	-9	5	i	.	.	.	.
Cc1ccc(O)c(CNc2ccc(S(=O)(=O)Nc3nccs3)cc2)c1	0	-89*	-1	4	i	19	93*	28	95*
CN(Cc1nc(-c2ccccc2)no1)C(=O)c1ccc2c(c1)OCO2	-3	5	1	-4	i	.	.	.	.
N#Cc1cccc(NC(=O)CN2C(=O)NC(Cc3ccccc3)C2=O)c1 (centres undefined)	-3	-84*	6	9	i	0	89*	4	93*
CN(C)c1cc[n+](CC(=O)Nc2ccc(Cl)c([N+](=O)[O-])c2)cc1	-2	-87*	3	-4	i	4	96*	-5	97*
Cc1nnc(NC(=O)C2CCCCC2)s1	0	5	.	-18	i	.	.	.	.
C=CCOc1c(CNc2ccc(C(=O)O)cc2)cccc1OCC	-2	-89*	.	5	i	5	95*	-2	98*
COC(=O)[C@H]1[C@H](CO)[C@H]2Cn3c(ccc(-c4ccccc4OC)c3=O)[C@H]2N1CC1CCOCC1	.	.	.	-4	.	.	.	.	.
COc1cccc(NC(=O)CN2C(=O)NC(C)(c3ccc(C)cc3)C2=O)c1 (centres undefined)	-1	-90*	-3	-31	i	21	92*	25	95*
O=C(Nc1ccc(Nc2ccccc2)cc1)c1ccccc1	.	-91*	.	.	.	38	95*	12	96*
Cc1ccc(N(CC(=O)NCCSCc2ccco2)S(C)(=O)=O)cc1	-2	32	-5	-19	i	.	.	.	.
Clc1ccc2oc(SCc3cccnc3)nc2c1	1	-81*	-2	-1	i	1	97*	15	96*
O=S(=O)(N/N=C\C=C\c1ccccc1)c1ccc(Cl)cc1	1	-94*	-7	-3	i	41	99*	27	100*
Cc1ccc(/C=C/C(=O)c2ccc(O)cc2)cc1	-3	-94*	-7	0	i	-7	97*	-22	98*
O=C(COc1ccc(Cl)cc1)N1CCN(S(=O)(=O)c2ccccc2)CC1	-1	19	.	-9	i	.	.	.	.
O=C(Nc1ccc(F)cc1)N[C@@H]1CC[C@@H](CCNS(=O)(=O)c2ccccc2F)O[C@H]1CO	.	.	.	-10	.	.	.	.	.
COc1ccc(S(=O)(=O)Nc2ccc3c(c2)OCCO3)cc1Cl	-1	24	-2	-5	i	.	.	.	.
Cc1ccc(NC(=O)C2CCN(S(=O)(=O)c3cccnc3)CC2)cc1C	-3	-89*	-4	-29	i	19	95*	18	96*
C[C@@H]1CN([C@H](C)CO)S(=O)(=O)c2ccc(C3=CCCCC3)cc2O[C@H]1CN(C)Cc1ccncc1	.	.	.	3	.	.	.	.	.
C[C@@H]1CCCCO[C@@H](CN(C)S(=O)(=O)c2cccs2)[C@H](C)CN([C@H](C)CO)C(=O)c2cc(NC(=O)Nc3ccc(F)cc3)ccc2O1	.	.	.	-2	.	.	.	.	.
SMILES	CAL PDZ FP-1	AI-2 QS mod	CAL PDZ FP-2	ARNT TACC3 PPI	Rce1 inhib	JMH597 growth rt	BB721 const-QS lum	BB721 growth rt	AI-2 QS JMH597
COc1ccccc1Cn1nnc2c(=O)[nH]c(C3CCN(C(=O)c4ccc(C)cc4)CC3)nc21	-2	35	-4	-1	i	.	.	.	.
Cn1c(=O)n(C)c2cc(NC(=O)CCl)ccc21	0	-88*	-2	-4	i	16	87*	42	89*
CC1=C(C(=O)N2CCOCC2)C(c2ccccc2F)C2=C(CC(C)(C)CC2=O)N1 (centres undefined)	0	40	.	-3	+	.	.	.	.
COc1cccc2sc(NNC(=O)COc3ccccc3)nc12	-1	6	.	-3	.	.	.	.	.
CC(C)=CC(=O)Nc1ccc(OCc2ccccc2)cc1	0	-83*	-4	9	i	-16	94*	-5	96*
COc1ccc(CCNC(=O)c2[nH]c(C)c(C(C)=O)c2C)cc1	-1	-10	-2	-20	i	.	.	.	.
COc1cccc(NC(=O)Nc2ccc3c(c2)C(=O)N(C)C[C@@H](OC)[C@H](C)CN(CC2CC2)[C@@H](C)CO3)c1	.	.	.	0	.	.	.	.	.
COc1ccc(C(=O)NCC(=O)N/N=C/c2cccnc2)cc1OC	-1	-4	-1	-76	i	.	.	.	.
CC(C)(C)c1ccc(OCC(=O)N2CCN(c3ncccn3)CC2)cc1	0	-86*	1	-2	i	0	93*	12	95*
C[C@@H]1CN([C@@H](C)CO)C(=O)Cc2cc(NC(=O)Cc3cn(C)c4ccccc34)ccc2O[C@@H]1CN(C)C(=O)Nc1cccc2ccccc12	.	.	.	-7	.	.	.	.	.
Cc1ccc(S(=O)(=O)Nc2ccc3c(c2)CC(=O)N([C@H](C)CO)C[C@@H](C)[C@H](CN(C)C(=O)Nc2ccccc2)O3)cc1	.	.	.	-4	.	.	.	.	.
CC(C)(/C=N/O)/[N+]([O-])=C/c1ccco1	-1	7	0	-2	i	.	.	.	.
Cc1ccc(NC(=O)CSc2nnc3ccc(-c4cccnc4)nn23)cc1	0	23	.	-1	i	.	.	.	.
O=C(CNC(=O)c1ccco1)Nc1ccc(S(=O)(=O)N2CCCC2)cc1	0	-94*	1	-1	i	23	98*	-156	99*
COCCn1c(SCc2ccc(F)cc2)nc2c1c(=O)[nH]c(=O)n2C	-1	-4	-4	30	i	.	.	.	.
Cc1nn(CC(=O)Nc2ccc(C(=O)N(C)C)cc2)c(=O)c2ccccc12	-1	-90*	2	-1	i	2	97*	14	98*
CC(C)(C)NC(=O)CN(Cc1ccc2c(c1)OCO2)C(=O)CNC(=O)c1cccs1	.	11	.	.	i	.	.	.	.
CCCCCC(=O)NC(=S)Nc1ccc2oc(=O)ccc2c1	-1	-90*	86*	-4	i	19	99*	40	98*
O=C(Nc1nc(-c2ccccn2)cs1)c1cccc(-n2cnnn2)c1	0	21	16	70*	i	.	.	.	.

Compound activity (PubChem BioAssay)
